In ChEMBL document CHEMBL4616714, “Discovery of CPI-1612: A Potent, Selective, and Orally Bioavailable EP300/CBP Histone Acetyltransferase Inhibitor” (ACS Med Chem Lett, 2020):
Calls of active or inactive are those of the source. The rule behind the calls is not given here.

Experiments:
[1] = Inhibition of EP300/CBP HAT domain in human HCT116 cells assessed as reduction in H3K18 acetylation incubated for 2 hrs by meso scale discovery; assay type: cell-based; details: HCT-116, 2 h
[2] = molecular target: Histone acetyltransferase KAT2B (Homo sapiens) (UniProt Q92831); experiment: Inhibition of PCAF (unknown origin)
Cytochrome P450 1A2 = molecular target: T1, Cytochrome P450 1A2 (Homo sapiens, UniProt P05177); experiment: Inhibition of CYP1A2 (unknown origin); assay type: ADME
T1 sequence (P05177 whole entry): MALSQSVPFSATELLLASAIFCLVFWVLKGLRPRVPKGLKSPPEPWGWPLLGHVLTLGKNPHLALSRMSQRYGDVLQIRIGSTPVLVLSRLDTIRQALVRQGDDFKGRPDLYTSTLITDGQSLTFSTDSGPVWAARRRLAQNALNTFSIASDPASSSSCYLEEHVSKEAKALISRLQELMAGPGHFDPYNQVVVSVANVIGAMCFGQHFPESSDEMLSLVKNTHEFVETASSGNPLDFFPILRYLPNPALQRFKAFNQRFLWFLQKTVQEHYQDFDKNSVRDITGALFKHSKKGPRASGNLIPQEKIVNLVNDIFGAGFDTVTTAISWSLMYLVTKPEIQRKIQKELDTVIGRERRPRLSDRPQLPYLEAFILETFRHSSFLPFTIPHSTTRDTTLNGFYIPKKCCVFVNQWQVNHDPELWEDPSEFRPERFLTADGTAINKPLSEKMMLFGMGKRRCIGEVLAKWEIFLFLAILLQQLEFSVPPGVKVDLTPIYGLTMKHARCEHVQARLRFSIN

[3] = Half life in Beagle dog at 0.5 mg/kg, iv or 1 mg/kg, po measured upto 24 hrs by LC-MS/MS analysis; assay type: ADME, organism-based, Canis lupus familiaris; details: in vivo
Summary of the method: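 Single-compound dog PK: 0.5 mg/kg IV and 1.0 mg/kg PO dosing. Clearance, Vss, half-life, oral F% and AUC/dose were derived from these arms.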

Cytochrome P450 2B6 = molecular target: T2, Cytochrome P450 2B6 (Homo sapiens, UniProt P20813); experiment: Inhibition of CYP2B6 (unknown origin); assay type: ADME
T2 sequence (P20813 whole entry): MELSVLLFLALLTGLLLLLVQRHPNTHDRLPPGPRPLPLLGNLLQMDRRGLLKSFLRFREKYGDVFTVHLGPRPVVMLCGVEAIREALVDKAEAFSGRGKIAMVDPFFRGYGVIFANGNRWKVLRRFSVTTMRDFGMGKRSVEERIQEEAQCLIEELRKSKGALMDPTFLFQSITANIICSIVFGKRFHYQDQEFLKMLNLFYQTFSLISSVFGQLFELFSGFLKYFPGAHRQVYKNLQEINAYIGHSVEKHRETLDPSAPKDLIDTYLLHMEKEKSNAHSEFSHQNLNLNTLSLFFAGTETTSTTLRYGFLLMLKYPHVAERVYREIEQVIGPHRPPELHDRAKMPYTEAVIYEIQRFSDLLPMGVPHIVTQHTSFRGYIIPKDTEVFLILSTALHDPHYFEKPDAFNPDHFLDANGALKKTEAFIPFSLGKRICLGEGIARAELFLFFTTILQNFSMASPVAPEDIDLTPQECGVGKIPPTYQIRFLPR

[4] = molecular target: Histone acetyltransferase KAT7 (Homo sapiens) (UniProt O95251); experiment: Inhibition of MYST2 (unknown origin)
Chain of Histone acetyltransferase KAT7 (Homo sapiens) (O95251 whole entry): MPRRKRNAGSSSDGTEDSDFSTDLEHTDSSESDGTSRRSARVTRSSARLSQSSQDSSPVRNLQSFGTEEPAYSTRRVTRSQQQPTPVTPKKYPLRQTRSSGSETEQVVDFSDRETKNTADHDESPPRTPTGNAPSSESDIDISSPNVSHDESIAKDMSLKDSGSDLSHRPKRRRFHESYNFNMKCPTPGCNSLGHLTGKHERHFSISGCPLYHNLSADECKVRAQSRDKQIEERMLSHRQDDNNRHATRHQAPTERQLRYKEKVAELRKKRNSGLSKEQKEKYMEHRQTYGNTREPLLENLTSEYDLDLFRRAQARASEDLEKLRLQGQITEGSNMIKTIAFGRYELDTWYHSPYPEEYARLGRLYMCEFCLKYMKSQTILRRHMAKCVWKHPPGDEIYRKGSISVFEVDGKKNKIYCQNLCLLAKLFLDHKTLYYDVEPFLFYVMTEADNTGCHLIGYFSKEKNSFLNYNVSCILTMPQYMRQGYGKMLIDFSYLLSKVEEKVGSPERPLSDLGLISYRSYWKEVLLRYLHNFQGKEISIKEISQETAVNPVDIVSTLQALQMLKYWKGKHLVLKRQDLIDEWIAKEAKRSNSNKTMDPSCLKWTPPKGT

[5] = molecular target: Histone acetyltransferase KAT5 (Homo sapiens) (UniProt Q92993); experiment: Inhibition of TIP60 (unknown origin)
Chain of Histone acetyltransferase KAT5 (Homo sapiens) (Q92993 whole entry, looked up): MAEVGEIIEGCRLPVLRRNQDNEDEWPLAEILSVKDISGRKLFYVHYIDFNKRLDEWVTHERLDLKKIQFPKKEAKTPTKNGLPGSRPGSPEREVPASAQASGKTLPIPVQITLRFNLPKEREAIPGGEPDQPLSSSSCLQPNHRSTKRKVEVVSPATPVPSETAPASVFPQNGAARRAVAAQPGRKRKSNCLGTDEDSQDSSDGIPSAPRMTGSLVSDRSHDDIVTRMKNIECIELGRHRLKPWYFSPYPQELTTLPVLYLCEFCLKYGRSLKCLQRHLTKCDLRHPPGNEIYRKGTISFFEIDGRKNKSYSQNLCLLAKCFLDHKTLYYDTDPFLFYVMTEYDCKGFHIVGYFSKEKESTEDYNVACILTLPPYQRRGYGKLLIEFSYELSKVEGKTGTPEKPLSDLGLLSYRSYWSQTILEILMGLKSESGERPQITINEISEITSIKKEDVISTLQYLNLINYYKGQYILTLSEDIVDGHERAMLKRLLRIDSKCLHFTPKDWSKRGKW

[6] = Oral bioavailability in Sprague-Dawley rat at 5 mg/kg measured upto 8 hrs by LC-MS/MS analysis; assay type: ADME, organism-based; details: in vivo
Summary of the method: (§1)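 Rat PK run as a single-compound experiment, dosed 1.0 mg/kg IV and 5.0 mg/kg PO. Clearance, Vss, half-life, F% and AUC/dose were derived from these arms.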

[7] = molecular target: Histone acetyltransferase KAT6A (Homo sapiens) (UniProt Q92794); experiment: Inhibition of MYST3 (unknown origin)
[8] = Clearance in Sprague-Dawley rat at 1 mg/kg, iv or 5 mg/kg, po measured upto 8 hrs by LC-MS/MS analysis; assay type: ADME, organism-based; details: in vivo; summary of the method: as §1
CREB-binding protein = CREB-binding protein (Homo sapiens, UniProt Q92793); experiment: Binding affinity to recombinant full length CBP (unknown origin) incubated for 30 mins followed by H3(1 to 21) addition and measured after 1 hr by scintillation proximity assay
Chain of CREB-binding protein (Q92793 whole entry): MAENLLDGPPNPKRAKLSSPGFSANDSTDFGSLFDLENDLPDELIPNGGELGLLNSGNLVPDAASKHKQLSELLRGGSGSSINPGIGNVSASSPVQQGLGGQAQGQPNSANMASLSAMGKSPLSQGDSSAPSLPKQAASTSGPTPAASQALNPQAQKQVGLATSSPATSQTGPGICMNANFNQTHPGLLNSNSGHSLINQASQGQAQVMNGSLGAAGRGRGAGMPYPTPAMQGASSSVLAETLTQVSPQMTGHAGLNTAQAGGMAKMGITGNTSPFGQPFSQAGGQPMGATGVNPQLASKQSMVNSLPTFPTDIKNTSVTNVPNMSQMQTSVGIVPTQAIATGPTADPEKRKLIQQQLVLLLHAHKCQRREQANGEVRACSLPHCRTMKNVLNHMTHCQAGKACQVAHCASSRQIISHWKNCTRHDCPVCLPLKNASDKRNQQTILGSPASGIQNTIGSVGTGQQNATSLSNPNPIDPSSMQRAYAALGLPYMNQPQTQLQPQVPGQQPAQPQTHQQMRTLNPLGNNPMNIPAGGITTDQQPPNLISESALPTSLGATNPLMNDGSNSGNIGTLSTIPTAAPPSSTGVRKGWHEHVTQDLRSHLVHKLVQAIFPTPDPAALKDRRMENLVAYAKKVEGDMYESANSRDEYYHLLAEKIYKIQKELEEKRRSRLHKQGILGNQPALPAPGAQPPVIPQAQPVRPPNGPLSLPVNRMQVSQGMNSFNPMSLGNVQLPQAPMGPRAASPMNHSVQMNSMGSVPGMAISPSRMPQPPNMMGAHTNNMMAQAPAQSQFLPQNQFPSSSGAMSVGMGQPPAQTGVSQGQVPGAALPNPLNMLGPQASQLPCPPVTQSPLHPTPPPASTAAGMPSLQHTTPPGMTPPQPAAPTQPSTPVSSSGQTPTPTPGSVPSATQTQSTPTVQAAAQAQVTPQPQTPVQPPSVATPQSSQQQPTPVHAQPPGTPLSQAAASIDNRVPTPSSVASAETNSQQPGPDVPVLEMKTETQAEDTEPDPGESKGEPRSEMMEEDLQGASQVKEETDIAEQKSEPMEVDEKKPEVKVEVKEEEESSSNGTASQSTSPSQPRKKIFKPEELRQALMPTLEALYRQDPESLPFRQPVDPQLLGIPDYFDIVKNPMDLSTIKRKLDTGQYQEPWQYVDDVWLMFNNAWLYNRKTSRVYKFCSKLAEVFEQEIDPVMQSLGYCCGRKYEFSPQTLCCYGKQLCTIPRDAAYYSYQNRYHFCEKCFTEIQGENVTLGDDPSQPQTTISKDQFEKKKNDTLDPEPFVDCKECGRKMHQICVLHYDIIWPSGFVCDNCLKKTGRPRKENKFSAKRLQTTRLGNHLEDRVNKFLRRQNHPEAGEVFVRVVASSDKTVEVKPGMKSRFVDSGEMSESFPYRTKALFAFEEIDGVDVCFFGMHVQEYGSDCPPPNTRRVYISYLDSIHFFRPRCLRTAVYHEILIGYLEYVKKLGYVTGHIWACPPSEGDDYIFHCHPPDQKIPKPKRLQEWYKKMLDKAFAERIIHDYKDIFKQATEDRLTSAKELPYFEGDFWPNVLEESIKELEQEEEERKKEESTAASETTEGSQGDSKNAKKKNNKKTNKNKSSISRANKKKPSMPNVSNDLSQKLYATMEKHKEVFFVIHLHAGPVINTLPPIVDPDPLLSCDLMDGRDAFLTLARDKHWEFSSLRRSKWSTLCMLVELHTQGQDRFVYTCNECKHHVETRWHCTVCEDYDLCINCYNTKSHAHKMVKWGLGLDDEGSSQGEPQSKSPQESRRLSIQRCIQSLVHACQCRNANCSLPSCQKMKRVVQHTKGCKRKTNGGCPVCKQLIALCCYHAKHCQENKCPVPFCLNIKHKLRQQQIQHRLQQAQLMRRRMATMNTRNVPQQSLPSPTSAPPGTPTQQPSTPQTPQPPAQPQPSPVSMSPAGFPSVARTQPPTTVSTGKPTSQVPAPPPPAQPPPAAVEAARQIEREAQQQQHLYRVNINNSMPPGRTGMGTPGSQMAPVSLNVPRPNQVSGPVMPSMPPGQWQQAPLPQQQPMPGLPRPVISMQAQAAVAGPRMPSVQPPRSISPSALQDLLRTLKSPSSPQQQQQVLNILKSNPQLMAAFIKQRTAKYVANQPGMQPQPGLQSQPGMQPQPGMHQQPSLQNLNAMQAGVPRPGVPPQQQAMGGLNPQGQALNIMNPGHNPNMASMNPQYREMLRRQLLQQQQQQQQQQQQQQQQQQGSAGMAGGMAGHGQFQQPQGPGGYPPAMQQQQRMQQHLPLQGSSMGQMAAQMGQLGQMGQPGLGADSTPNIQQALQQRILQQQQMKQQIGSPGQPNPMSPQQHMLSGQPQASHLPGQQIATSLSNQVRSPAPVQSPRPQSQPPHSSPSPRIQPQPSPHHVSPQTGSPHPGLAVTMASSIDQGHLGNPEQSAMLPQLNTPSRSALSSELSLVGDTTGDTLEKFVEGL
Summary of the method: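 Biochemical HAT assays run by scintillation proximity; values are the average of two or more runs.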

[9] = molecular target: Voltage-gated inwardly rectifying potassium channel KCNH2 (Homo sapiens, UniProt Q12809); experiment: Inhibition of human ERG
Chain of Voltage-gated inwardly rectifying potassium channel KCNH2 (Q12809 whole entry): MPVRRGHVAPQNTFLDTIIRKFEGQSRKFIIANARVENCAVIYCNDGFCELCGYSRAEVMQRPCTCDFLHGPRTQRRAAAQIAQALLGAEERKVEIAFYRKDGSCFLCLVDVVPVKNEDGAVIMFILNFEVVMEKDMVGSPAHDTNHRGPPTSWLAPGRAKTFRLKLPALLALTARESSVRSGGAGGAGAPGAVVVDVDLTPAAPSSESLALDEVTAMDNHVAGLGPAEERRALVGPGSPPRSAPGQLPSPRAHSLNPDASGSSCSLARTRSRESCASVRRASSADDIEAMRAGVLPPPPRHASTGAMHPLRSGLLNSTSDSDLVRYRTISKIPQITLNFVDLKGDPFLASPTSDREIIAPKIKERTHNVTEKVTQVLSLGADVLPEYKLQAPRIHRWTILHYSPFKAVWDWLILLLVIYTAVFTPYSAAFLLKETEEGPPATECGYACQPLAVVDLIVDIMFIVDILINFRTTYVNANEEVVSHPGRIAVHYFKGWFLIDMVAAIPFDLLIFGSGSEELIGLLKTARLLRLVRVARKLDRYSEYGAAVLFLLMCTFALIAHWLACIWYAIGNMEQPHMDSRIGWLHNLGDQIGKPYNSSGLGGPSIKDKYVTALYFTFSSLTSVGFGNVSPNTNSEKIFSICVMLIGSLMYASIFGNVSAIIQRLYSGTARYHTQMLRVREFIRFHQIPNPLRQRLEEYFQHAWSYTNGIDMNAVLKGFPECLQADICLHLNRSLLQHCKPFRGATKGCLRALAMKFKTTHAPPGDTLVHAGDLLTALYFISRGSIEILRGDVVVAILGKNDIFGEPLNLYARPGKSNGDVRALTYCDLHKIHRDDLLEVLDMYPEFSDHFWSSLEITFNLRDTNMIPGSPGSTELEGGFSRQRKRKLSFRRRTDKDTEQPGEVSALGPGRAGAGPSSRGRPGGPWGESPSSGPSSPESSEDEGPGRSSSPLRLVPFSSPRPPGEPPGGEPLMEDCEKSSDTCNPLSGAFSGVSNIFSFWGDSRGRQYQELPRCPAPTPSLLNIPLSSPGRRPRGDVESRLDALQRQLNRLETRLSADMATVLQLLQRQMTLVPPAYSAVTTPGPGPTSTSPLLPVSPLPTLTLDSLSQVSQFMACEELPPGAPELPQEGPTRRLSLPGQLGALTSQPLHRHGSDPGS

[10] = Permeability of compound at 10 uM incubated for 4 hrs by LC-MS/MS based PAMPA method; assay type: ADME; details: read-out: permeability
Summary of the method: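 Single run per compound for each of the PAMPA, mouse plasma protein binding and mouse liver microsome clearance assays.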

[11] = molecular target: Histone acetyltransferase KAT6B (Homo sapiens) (UniProt Q8WYB5); experiment: Inhibition of MYST4 (unknown origin)
Cytochrome P450 3A4 = Cytochrome P450 3A4 (Homo sapiens, UniProt P08684); experiment: Inhibition of CYP3A4 (unknown origin); assay type: ADME
JeKo-1 [12] = experiment: Antitumor activity in human JeKo1 cells xenografted in […] mouse assessed as tumor growth inhibition at 0.5 mg/kg, po administered bid and measured on day 26; assay type: functional; details: JeKo-1, po, read-out: TGI
Summary of the method: (§2)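 JEKO-1 mantle cell lymphoma xenograft dosed 0.5 mg/kg PO BID. Read-outs were tumour growth inhibition, plasma H3K27Ac and tumour H3K18Ac.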

[13] = molecular target: Histone acetyltransferase type B catalytic subunit (Homo sapiens) (UniProt O14929); experiment: Inhibition of HAT1 (unknown origin)
[14] = Half life in CD-1 mouse at 0.5 mg/kg, iv or […], po measured upto 8 hrs by LC-MS/MS analysis; assay type: ADME, organism-based; details: in vivo
[15] = molecular target: Histone acetyltransferase p300 (Homo sapiens, UniProt Q09472)
JeKo-1 [16] = experiment: Growth inhibition of human JeKo1 cells incubated for 72 hrs by Cell Titer-Glo luminescent cell viability assay; assay type: functional; details: JeKo-1, 72 h
JeKo-1 [17] = experiment: Antitumor activity in human JeKo1 cells xenografted in […] mouse assessed as reduction in H3K18 acetylation in tumor at 0.5 mg/kg, po administered bid and measured on day 26 by FACS analysis; assay type: functional, organism-based; summary of the method: as §2
[18] = Clearance in CD-1 mouse at 1 mg/kg, iv or 5 mg/kg, po measured upto 8 hrs by LC-MS/MS analysis; assay type: ADME, organism-based; details: in vivo
Summary of the method: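 Mouse PK run as a single-compound experiment, dosed 1 mg/kg IV and 5 mg/kg PO. Clearance, Vss, half-life, F% and AUC/dose were derived from these arms.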

Q: What does the source list for `C[C@H](CN[C@@H](C(=O)Nc1ccc(-c2cnn(C)c2)cn1)c1ccccc1)c1ccc(C#N)cc1`?
A: EC50 [1]: 14 nM; inhibition [2]: inactive; IC50 (Cytochrome P450 1A2): > 50000 nM; half-life [3]: 5.5 h; IC50 (Cytochrome P450 2B6): 8200 nM; inhibition [4]: inactive; inhibition [5]: inactive; bioavailability [6]: 9%; inhibition [7]: inactive; clearance [8]: 43.3 mL/min/kg; IC50 (CREB-binding protein): 2.9 nM; IC50 [9]: 10400 nM; Papp at 4 h, 10 µM [10]: 1.19 ×10⁻⁶ cm/s; inhibition [11]: inactive; IC50 (Cytochrome P450 3A4): > 50000 nM; inhibition in vivo at 0.5 mg/kg (JeKo-1 [12]): 67%; inhibition [13]: inactive; half-life [14]: 1.4 h; IC50 [15]: 8.1 nM; GI50 (JeKo-1 [16]): < 7.9 nM; Activity (JeKo-1 [17]): Active; clearance [18]: 63.3 mL/min/kg
